Results on eleven molecules are retold here after ChEMBL document CHEMBL4406907, “Exploration of zinc-binding groups for the design of inhibitors for the oxytocinase subfamily of M1 aminopeptidases” (Bioorg Med Chem, 2019).

The target in test [1] is T1, Endoplasmic reticulum aminopeptidase 1 (Homo sapiens, UniProt Q9NZ08). As to the kind of experiment: Inhibition of human recombinant ERAP1 expressed in baculovirus infected Sf9 cells using omniMMP fluorogenic substrate incubated for 5 to 10 mins by fluorescence spectrophotometry analysis.
Test [2] addresses T2, Endoplasmic reticulum aminopeptidase 2 (Homo sapiens, UniProt Q6P179). As to the kind of experiment: Inhibition of human recombinant ERAP2 expressed in baculovirus infected Sf9 cells using omniMMP fluorogenic substrate incubated for 5 to 10 mins by fluorescence spectrophotometry analysis.
For test [3], the target named is T1, Endoplasmic reticulum aminopeptidase 1. The experiment in a line: Competitive inhibition of human recombinant ERAP1 expressed in baculovirus infected sf9 cells using L-AMC as substrate incubated for 5 to 10 mins by Michaelis-Menten analysis. The essentials: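 ERAP1 (recombinant, as described previously) at 10 nM with L-AMC as substrate. Michaelis-Menten analysis as previously described. Ki for competitive inhibition derived using a KM for L-AMC of 546 μM.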

For test [4], the target named is T2, Endoplasmic reticulum aminopeptidase 2. As to the kind of experiment: Competitive inhibition of human recombinant ERAP2 expressed in baculovirus infected sf9 cells using R-AMC as substrate incubated for 5 to 10 mins by Michaelis-Menten analysis.
Test [5] relates to Insulin-regulated aminopeptidase (Homo sapiens). As to the kind of experiment: Inhibition of human recombinant IRAP expressed in baculovirus infected Sf9 cells using omniMMP fluorogenic substrate incubated for 5 to 10 mins by fluorescence spectrophotometry analysis.

T1 sequence (Q9NZ08 whole entry): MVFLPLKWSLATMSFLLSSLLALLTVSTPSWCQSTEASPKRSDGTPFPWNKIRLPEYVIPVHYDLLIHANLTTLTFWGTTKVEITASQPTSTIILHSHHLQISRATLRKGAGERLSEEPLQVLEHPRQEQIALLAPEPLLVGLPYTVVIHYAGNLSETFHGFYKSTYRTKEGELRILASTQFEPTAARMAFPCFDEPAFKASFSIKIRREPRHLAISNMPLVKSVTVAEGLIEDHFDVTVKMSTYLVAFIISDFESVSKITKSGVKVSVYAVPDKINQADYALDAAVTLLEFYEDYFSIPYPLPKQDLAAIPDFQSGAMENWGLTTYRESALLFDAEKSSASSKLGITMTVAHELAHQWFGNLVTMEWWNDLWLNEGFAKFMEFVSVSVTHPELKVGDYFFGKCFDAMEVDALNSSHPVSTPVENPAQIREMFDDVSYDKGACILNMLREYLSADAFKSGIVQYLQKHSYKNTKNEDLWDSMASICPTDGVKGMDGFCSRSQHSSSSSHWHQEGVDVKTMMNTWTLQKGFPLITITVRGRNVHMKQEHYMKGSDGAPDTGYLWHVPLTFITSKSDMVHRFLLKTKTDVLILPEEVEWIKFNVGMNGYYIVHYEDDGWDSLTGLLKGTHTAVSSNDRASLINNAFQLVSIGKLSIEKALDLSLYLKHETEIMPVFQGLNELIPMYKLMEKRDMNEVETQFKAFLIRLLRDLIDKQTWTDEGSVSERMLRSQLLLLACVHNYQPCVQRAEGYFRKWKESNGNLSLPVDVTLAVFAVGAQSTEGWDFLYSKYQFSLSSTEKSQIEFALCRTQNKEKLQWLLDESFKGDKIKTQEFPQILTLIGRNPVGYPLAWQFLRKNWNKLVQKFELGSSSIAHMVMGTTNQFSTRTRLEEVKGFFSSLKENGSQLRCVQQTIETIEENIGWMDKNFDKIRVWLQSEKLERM
T2 sequence (Q6P179 whole entry): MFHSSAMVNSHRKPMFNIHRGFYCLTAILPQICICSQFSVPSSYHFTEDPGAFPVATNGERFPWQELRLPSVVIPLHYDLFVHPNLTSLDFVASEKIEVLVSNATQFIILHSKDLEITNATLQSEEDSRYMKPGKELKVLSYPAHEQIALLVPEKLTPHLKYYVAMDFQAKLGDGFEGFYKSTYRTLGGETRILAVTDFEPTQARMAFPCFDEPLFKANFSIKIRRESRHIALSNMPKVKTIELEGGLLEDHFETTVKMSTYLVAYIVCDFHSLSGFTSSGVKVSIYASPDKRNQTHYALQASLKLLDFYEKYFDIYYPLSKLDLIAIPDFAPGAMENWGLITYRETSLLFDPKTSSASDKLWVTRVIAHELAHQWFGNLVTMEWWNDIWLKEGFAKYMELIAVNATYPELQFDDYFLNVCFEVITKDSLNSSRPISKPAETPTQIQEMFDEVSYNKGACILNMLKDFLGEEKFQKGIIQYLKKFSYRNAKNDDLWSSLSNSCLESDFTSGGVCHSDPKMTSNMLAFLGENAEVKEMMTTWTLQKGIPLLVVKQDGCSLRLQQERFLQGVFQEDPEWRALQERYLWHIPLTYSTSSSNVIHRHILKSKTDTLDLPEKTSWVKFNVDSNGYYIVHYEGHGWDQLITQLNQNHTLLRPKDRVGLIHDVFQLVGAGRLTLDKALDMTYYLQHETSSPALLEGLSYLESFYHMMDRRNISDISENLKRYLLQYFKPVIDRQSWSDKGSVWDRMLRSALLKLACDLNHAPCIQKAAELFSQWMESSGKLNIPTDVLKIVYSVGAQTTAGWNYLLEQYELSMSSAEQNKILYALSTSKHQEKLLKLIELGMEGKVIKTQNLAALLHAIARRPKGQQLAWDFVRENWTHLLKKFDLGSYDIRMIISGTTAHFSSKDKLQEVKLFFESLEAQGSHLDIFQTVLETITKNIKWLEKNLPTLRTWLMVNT

Regarding `N[C@@H](CCc1ccccc1)C(=O)NNc1ccc(C(=O)N[C@@H](Cc2c[nH]c3ccccc23)C(=O)OCc2ccccc2)cc1`, the IC50 in test [1] is 11.9 µM; in test [2], over 10 µM. The Ki in test [3] is 4.7 µM.
For `CCCC[C@H](N)C(=O)Nc1cccc(C(=O)N[C@@H](Cc2c[nH]c3ccccc23)C(=O)OCc2ccccc2)c1`, the IC50 was over 100 µM in test [1] and over 10 µM in test [2].
Take `CCCC[C@H](N)C(=O)Nc1cc(C(=O)N[C@@H](Cc2c[nH]c3ccccc23)C(=O)OCc2ccccc2)ccn1`: the half-maximal inhibitory concentration (IC50) in test [1] and in test [2] was over 10 µM each time.
As to `CC(C)[C@H](NC(=O)Cn1cccc(O)c1=O)C(=O)OCc1ccccc1`, the Ki stood at 4.9 µM in test [4] and 44 µM in test [3]. The IC50 in test [1] worked out at 48.5 µM; in test [2], 8.9 µM.
Consider `CCCC[C@H](N)C(=O)NNc1cccc(C(=O)N[C@@H](Cc2c[nH]c3ccccc23)C(=O)OCc2ccccc2)c1`, for which, in test [4], the Ki was found to be 4.3 µM. Moreover, the IC50 is over 10 µM in test [1] and 7.9 µM in test [2].
Consider `CCCC[C@H](N)C(=O)NNc1ccc(C(=O)N[C@@H](Cc2c[nH]c3ccccc23)C(=O)OCc2ccccc2)cc1`, for which the Ki in test [4] is 1.2 µM; in test [3] it was 10.9 µM. Moreover, the IC50 was determined as 11.9 µM in test [1] and 2.2 µM in test [2]. The inhibition result in test [5] was “Dose-dependent effect”.
`COc1cccn(CC(=O)NCCc2ccc(-c3ccccc3)cc2)c1=S`: the Ki in test [4] is 17.4 µM; in test [3] it was 23.4 µM. In addition, the IC50 amounted to 25.6 µM in test [1] and 31.9 µM in test [2].
In the case of `O=C(Cn1cccc(O)c1=O)NCCc1ccc(-c2ccccc2)cc1`, the Ki in test [4] is 27.4 µM; in test [3] it was 17.5 µM. Also, the 50% inhibitory concentration (IC50) in test [1] came to 19.1 µM; in test [2] it was 50.3 µM.
The like results for `O=C(Cn1cccc(O)c1=O)N[C@@H](Cc1c[nH]c2ccccc12)C(=O)OCc1ccccc1` were, in that order, 0.7 µM, 18.5 µM, 20.2 µM and 10.3 µM.
Take `O=C(Cn1cccc(O)c1=O)NCCc1c[nH]c2ccccc12`: in test [4], the Ki worked out at 17.7 µM. Also, the IC50 in test [2] worked out at 31.3 µM.
Take `CCCC[C@H](N)C(=O)Nc1ccc(C(=O)N[C@@H](Cc2c[nH]c3ccccc23)C(=O)OCc2ccccc2)cc1`: the Ki in test [4] was found to be 4.8 µM. In addition, the IC50 was over 100 µM in test [1] and 8.8 µM in test [2].

One may read the IC50 as the concentration that inhibits the measured activity by half. One may read the Ki as a measure of affinity in units of concentration, obtained from inhibition or displacement.
